Measured values: ChEMBL document CHEMBL1921762, “Investigating the antimalarial action of 1,2,4-trioxolanes with fluorescent chemical probes” (J Med Chem, 2011)
pIC50, pKi: −log10 of the molar value. The source made the active and inactive calls. The rule behind the calls is not given here.

What was measured:
[1] = Drug uptake in Plasmodium falciparum […] lipid bodies assessed decrease in fluorescence at 500 nM pretreated with 500 nM unlabeled compound; format: ADME; conditions: 0.5 µM
In short: (§1)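 Mid- to late trophozoite cultures were pre-treated for 10 min at 37 °C with 500 nM unlabeled trioxolane or 0.01% MeOH vehicle in warm complete medium. Medium was then replaced with 500 nM fluorescent trioxolane for 10 min. Cells were washed, saponin-released and examined by fluorescence microscopy. Labeled NLB were counted in ~10 random fields (~300 parasites per group) and normalised to parasite number. Results are % decrease versus MeOH, from 3 experiments with t test.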

[2] = Drug uptake in Plasmodium falciparum assessed as accumulation in small spherical structures in digestive vacuole at 500 nM; format: ADME; conditions: 0.5 µM
In short: (§2)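 Mixed-stage P. falciparum cultures were exposed to 500 nM fluorescent probe for 10 min in RPMI at 37 °C. They were washed twice with PBS, viewed directly or after 0.2% saponin release, and imaged live by epifluorescence at 100X oil immersion, with phase contrast overlay.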

Plasmodium falciparum [3] = assay: Antimalarial activity against Plasmodium falciparum FCB infected in human A-positive type erythrocytes after 72 hrs by SYBR Green I assay
[4] = Drug uptake in Plasmodium falciparum assessed as accumulation in […] lipid bodies at 500 nM in presence of methanol; format: ADME; conditions: 0.5 µM; in short: as §1
Plasmodium falciparum [5] = assay: Antimalarial activity against Plasmodium falciparum K1 infected in human A-positive type erythrocytes after 72 hrs by SYBR Green I assay; conditions: K1, 72 h
[6] = Binding affinity to Plasmodium falciparum calcium-transporting ATPase
Plasmodium falciparum [7] = assay: Drug uptake in Plasmodium falciparum assessed as subcellular localization at 500 nM; format: ADME, organism-based; conditions: 0.5 µM; in short: as §2
[8] = Drug uptake in Plasmodium falciparum assessed as cytoplasmic accumulation at 500 nM; format: ADME, Cytoplasm; conditions: 0.5 µM; in short: as §2
Plasmodium falciparum [9] = assay: Induction of peroxidation of Plasmodium falciparum membrane-incorporated BODIPY at 250 nM after 2.5 hrs by fluorescence microscopic analysis; format: functional, organism-based
In short: (§3)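 Cultures at each asexual stage were exposed at 37 °C for 2.5 h to 250 nM compound or 0.01% MeOH vehicle, then to 40 nM BODIPY 581/591 C11 for a further 30 min. Trophozoites were saponin-released; ring and segmenter stages were imaged in erythrocytes. Peroxidation was read as a red-to-yellow/green fluorescence shift by microscopy.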

Plasmodium falciparum [10] = assay: Induction of peroxidation of Plasmodium falciparum membrane-incorporated BODIPY at ring stage at 250 nM after 2.5 hrs by fluorescence microscopic analysis; format: functional, organism-based; in short: as §3
Plasmodium falciparum [11] = assay: Induction of peroxidation of Plasmodium falciparum membrane-incorporated BODIPY at asexual stage at 250 nM after 2.5 hrs by fluorescence microscopic analysis; format: functional, organism-based; in short: as §3
Plasmodium falciparum [12] = assay: Induction of peroxidation of Plasmodium falciparum membrane-incorporated BODIPY at trophozoite stage at 250 nM after 2.5 hrs by fluorescence microscopic analysis; format: functional, organism-based; in short: as §3
[13] = Drug uptake in Plasmodium falciparum assessed as accumulation in nuclear lipid bodies at 500 nM; format: ADME; conditions: 0.5 µM, in the assay text read “neutral lipid bodies” for “nuclear lipid bodies”
In short: (§4)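 Mixed-stage P. falciparum cultures (strains FCB and 7G8, grown in human A+ or AB+ erythrocytes at 37 °C in supplemented RPMI 1640 under 90% N2/5% O2/5% CO2) were exposed to 500 nM probe for 10 min in RPMI at 37 °C. Cells were washed twice with PBS, viewed directly or after 0.2% saponin release, and imaged by 100X oil-immersion epifluorescence with phase contrast.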

[14] = Drug uptake in Plasmodium falciparum assessed as accumulation in membranous structures at 500 nM; format: ADME; conditions: 0.5 µM; in short: as §4

**Q.** With `CN(C)c1cccc2c(S(=O)(=O)OC34CC5CC(C3)C3(OOC6(CCCCC6)O3)C(C5)C4)cccc12` (mixture of isomers) as the compound, how does the Drug uptake [1] read?
**A.** The Drug uptake was “Not Active”.

**Q.** And the Drug uptake [2]?
**A.** The Drug uptake was “Active”.

**Q.** And the pIC50 (Plasmodium falciparum [3])?
**A.** Its pIC50 is 7.75.

**Q.** And the Drug uptake [4]?
**A.** Its Drug uptake is “Active”.

**Q.** With `CC(C)(N)CNC(=O)C[C@H]1CC[C@]2(CC1)OO[C@]1(O2)C2CC3CC(C2)CC1C3` [OZ277] as the compound, how does the pIC50 (Plasmodium falciparum [5]) read?
**A.** The pIC50 was 8.60.

**Q.** And the pKi [6]?
**A.** The pKi was 5.10.

**Q.** With `CN(C)c1cccc2c(S(=O)(=O)NCCCNC3CCC4(CC3)OOC3(O4)C4CC5CC(C4)CC3C5)cccc12` (mixture of isomers) as the compound, how does the pIC50 (Plasmodium falciparum [3]) read?
**A.** The pIC50 was 7.84.

**Q.** And the Drug uptake (Plasmodium falciparum [7])?
**A.** Its Drug uptake is “Not Active”.

**Q.** And the Drug uptake [8]?
**A.** Its Drug uptake is “Active”.

**Q.** Which results are given for `CC(C)(C)OC(=O)NCCCNC1CCC2(CC1)OOC1(O2)C2CC3CC(C2)CC1C3` (mixture of isomers)?
**A.** pIC50 (Plasmodium falciparum [3]): 7.90; Activity (Plasmodium falciparum [9]): Active; Activity (Plasmodium falciparum [10]): Active; Activity (Plasmodium falciparum [11]): Active; Activity (Plasmodium falciparum [12]): Active

**Q.** With `CN(C)c1cccc2c(S(=O)(=O)OC34CC5CC(C3)C3(OCC6(CCCCC6)O3)C(C5)C4)cccc12` (mixture of isomers) as the compound, how does the Drug uptake [13] read?
**A.** The Drug uptake was “Not Active”.

**Q.** And the pIC50 (Plasmodium falciparum [3])?
**A.** Its pIC50 is 4.60.

**Q.** What about the Drug uptake [14] of the same compound?
**A.** The Drug uptake was “Not Active”.

**Q.** With `C[C@@H]1CC[C@H]2[C@@H](C)C(=O)O[C@@H]3O[C@@]4(C)CC[C@@H]1[C@]32OO4` [ARTEMISININ] as the compound, how does the pIC50 (Plasmodium falciparum [3]) read?
**A.** The pIC50 was 8.10.
